pEC50: −log10 of the molar value. Values after ≈ are worked out from the molar mass of the structure shown. Some results are limits rather than exact numbers.

The values below come from ChEMBL document CHEMBL3392957, “The discovery of 1,2,3,9b-tetrahydro-5H-imidazo[2,1-a]isoindol-5-ones as a new class of respiratory syncytial virus (RSV) fusion inhibitors. Part 1” (Bioorg Med Chem Lett, 2015).

The test system of series [1] is Respiratory syncytial virus. Put plainly: Antiviral activity against Respiratory syncytial virus B1 infected in human Hep2 cells assessed as inhibition of virus-induced cytopathicity after 5 days by MTT assay. The format is functional, organism-based. As to conditions: B1, HEp-2, 120 h. The gist of the method:
(§1)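 HEp2 cells (1.0 × 10⁴/well) infected at low moi (e.g. RSV A2 at moi 0.01) and added to serially diluted compound; 5 days at 37 °C, 5% CO₂. CPE read by MTT (1 mg/ml, 2 h, 37 °C), isopropanol, absorbance 540 nm; EC₅₀ by non-linear regression. SD given where n > 2.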

For series [2], the system named is Respiratory syncytial virus. Put plainly: Antiviral activity against wild-type Respiratory syncytial virus A Long infected in human Hep2 cells assessed as inhibition of virus-induced cytopathicity after 5 days by MTT assay. The series is classed as functional, organism-based. Particulars: HEp-2, 120 h. Summed up: as §1
A general note: Cytopathic effects are the visible damage that an infection or toxin causes in cultured cells.

Series [3] has as its system Respiratory syncytial virus. Description: Antiviral activity against Respiratory syncytial virus A2 infected in human Hep2 cells assessed as inhibition of virus-induced cytopathicity after 5 days by MTT assay. The format is functional, organism-based. Particulars: A2, HEp-2, 120 h. The gist of the method:
as §1

The nature of series [4]: Cytotoxicity against human Hep2 cells after 5 days by MTT assay. The format is cell-based, HEp-2. Summed up:
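Uninfected HEp2 cells (1.0 × 10⁴/well) with serially diluted compound, 5 days at 37 °C in 5% CO₂; viability by MTT (1 mg/ml, 2 h), isopropanol, absorbance 540 nm; CC₅₀ by non-linear regression.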

Series [5] concerns Respiratory syncytial virus. Description: Antiviral activity against Respiratory syncytial virus A2 infected in human Hep2 cells assessed as inhibition of virus-induced cytopathicity after 5 days by MTT assay relative to alpha-1-acid glycoprotein. The format is functional, HEp-2. The gist of the method: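 RSV A2 CPE assay in HEp2 cells (moi 0.01, 5 days, 37 °C, MTT read-out at 540 nm) run with alpha-1-acid glycoprotein at 1.5 mg/mL; result expressed as fold shift in EC₅₀ versus the assay without AAG.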

Series [6] can be described thus: Kinetic solubility of the compound at pH 2 by nephelometry. The format is physicochemical. As to conditions: buffer, read-out: Kinetic_solubility. The gist of the method: (§2)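 Kinetic solubility by nephelometry, at pH 2 and pH 6.5; reported as a range in μg/mL.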
Series [7] can be described thus: Kinetic solubility of the compound at pH 6.5 by nephelometry. Particulars: buffer, read-out: Kinetic_solubility. The format is physicochemical. Summed up:
as §2

The nature of series [8]: Lipophilicity, log D of the compound in octanol saturated mobile phase at pH 7.4 by chromatographic method. The format is physicochemical. The gist of the method: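 Effective logD determined chromatographically on a SUPELCOSIL LC-ABZ column with octanol-saturated mobile phase, pH 7.4.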
Series [9] deals with Respiratory syncytial virus. Put plainly: Selectivity ratio of EC50 for Respiratory syncytial virus A Long harboring F protein D489 mutant infected in human Hep2 cells to EC50 for wild-type Respiratory syncytial virus A Long infected in human Hep2 cells. The series is classed as functional, HEp-2. Summed up: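 CPE assay: HEp2 cells (1.0 × 10⁴/well) infected at low moi with RSV A Long, either F-protein D489Y mutant or wild type, and added to serially diluted compound. Incubated 5 days at 37 °C, 5% CO₂. MTT (1 mg/ml) added for 2 h, then isopropanol, and absorbance read at 540 nm. EC50 by non-linear regression. Ratio is mutant EC50 over wild-type EC50.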

The nature of series [10]: Plasma protein binding in rat. The series is classed as ADME, cell-free. Particulars: read-out: PPB (converted).
The nature of series [11]: Elimination half life in Sprague-Dawley rat at 1.4 mg/kg, iv. More on the design: dose 1.4 mg/kg, route intravenous. The series is classed as ADME, organism-based. Particulars: in vivo, read-out: beta t1/2 (converted).
Series [12] can be described thus: Total clearance in Sprague-Dawley rat at 1.4 mg/kg, iv. The format is ADME, organism-based. More on the design: dose 1.4 mg/kg, route intravenous. Particulars: in vivo.
Series [13] in a line: Apparent volume of distribution in Sprague-Dawley rat at 1.4 mg/kg, iv. Further details: dose 1.4 mg/kg, route intravenous. The format is ADME, organism-based. Particulars: in vivo, read-out: Vz.
Series [14] can be described thus: Cmax in Sprague-Dawley rat at 22 mg/kg, po as suspension with hydroxypropylmethylcellulose. The series is classed as ADME, organism-based. More on the design: dose 22 mg/kg, route oral. Particulars: in vivo.
Series [15] is described as follows: Elimination half life in Sprague-Dawley rat at 22 mg/kg, po as suspension with hydroxypropylmethylcellulose. The format is ADME, organism-based. More on the design: dose 22 mg/kg, route oral. As to conditions: in vivo, read-out: beta t1/2 (converted).
Series [16] in a line: Oral bioavailability in Sprague-Dawley rat at 22 mg/kg as suspension with hydroxypropylmethylcellulose. The format is ADME, organism-based. Particulars: in vivo.
The test system of series [17] is Respiratory syncytial virus. Description: Selectivity ratio of EC50 for Respiratory syncytial virus A Long harboring F protein D489Y mutant infected in human Hep2 cells to EC50 for wild-type Respiratory syncytial virus A Long infected in human Hep2 cells.
The nature of series [18]: Cmax in Sprague-Dawley rat at 19 mg/kg, po as suspension with hydroxypropylmethylcellulose. The format is ADME, organism-based. More on the design: dose 19 mg/kg, route oral. As to conditions: in vivo. The gist of the method: (§3)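 Male Sprague-Dawley rats, n = 2, given a single oral dose. Plasma pharmacokinetics were analysed for Cmax (µM), terminal half-life (hr) and oral bioavailability F (%). The oral bioavailability estimate draws on a separate intravenous arm, also with n = 2 rats.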

The nature of series [19]: Elimination half life in Sprague-Dawley rat at 19 mg/kg, po as suspension with hydroxypropylmethylcellulose. The series is classed as ADME, organism-based. More on the design: dose 19 mg/kg, route oral. Particulars: in vivo, read-out: beta t1/2. The gist of the method: as §3
Series [20] is described as follows: Oral bioavailability in Sprague-Dawley rat at 19 mg/kg as suspension with hydroxypropylmethylcellulose. The series is classed as ADME, organism-based. As to conditions: in vivo. The gist of the method:
as §3

Series [21] is described as follows: Total clearance in Sprague-Dawley rat at 2.0 mg/kg, iv in 0.1 M capsitol and 10 to 12.5 % DMSO. As to conditions: in vivo.
Series [22] is described as follows: Elimination half life in Sprague-Dawley rat at 2.0 mg/kg, iv in 0.1 M capsitol and 10 to 12.5 % DMSO. As to conditions: in vivo, read-out: beta t1/2.
The nature of series [23]: Apparent volume of distribution in Sprague-Dawley rat at 2.0 mg/kg, iv in 0.1 M capsitol and 10 to 12.5 % DMSO. Particulars: in vivo, read-out: Vz.
The nature of series [24]: Oral bioavailability in Sprague-Dawley rat at 19 mg/kg as suspension with carboxymethylcellulose. The format is ADME, organism-based. Particulars: in vivo, 20 mg/kg, in the assay text read “20 mg/kg” for “19 mg/kg”. The gist of the method: as §3
Series [25] can be described thus: Cmax in Sprague-Dawley rat at 20 mg/kg, po as suspension with carboxymethylcellulose. As to conditions: in vivo.
Series [26] can be described thus: Total clearance in Sprague-Dawley rat at 2.0 mg/kg, iv as solution in 5% glucose and 10% DMSO. Particulars: in vivo.
The nature of series [27]: Elimination half life in Sprague-Dawley rat at 2.0 mg/kg, iv as solution in 5% glucose and 10% DMSO. Particulars: in vivo, read-out: beta t1/2 (converted).
Series [28] is described as follows: Elimination half life in Sprague-Dawley rat at 20 mg/kg, po as suspension with carboxymethylcellulose. Particulars: in vivo, read-out: beta t1/2 (converted).
Series [29] is described as follows: Apparent volume of distribution in Sprague-Dawley rat at 2.0 mg/kg, iv as solution in 5% glucose and 10% DMSO. As to conditions: in vivo, read-out: Vz.

For the compound `O=C(c1ccc(F)cc1)N1CCN2C(=O)c3ccccc3C12c1ccc(Cl)cc1` (racemic), the negative logarithm of the EC50 (pEC50) (commonly the EC50 on a negative log10 scale, so that one unit is a factor of ten) in series [1] is 6.12; in series [2], 6.59; in series [3], 6.55. The half-maximal cytotoxic concentration (CC50) (as a rule, the concentration at which the toxic effect on the cells reaches its halfway point) at 120 h in [4] was above 20 µM. In series [5], the “fold change (FC)” value turned out to be 39. The solubility kinetic in [6] and in series [7] was 6.3 µg/mL (≈ 15.5 µM) in each case. In series [8], the chromatographic logD (in general, a lipophilicity value derived from retention on a column) worked out at 4. For the same compound, the “Ratio EC50” value in [9] and in series [17] was above 76 each time. The fraction unbound in series [10] is 0.02. Moreover, the values for the half-life in [11] and in [15] were 960 min and 1020 min, respectively. The compound further returned a clearance in [12] of 2.1 mL/min/kg. Also, the Vd in series [13] was found to be 2.7 L/kg. Also, the Cmax – broadly, the peak of the concentration-time curve – in series [14] turned out to be 2000 nM. Further, the bioavailability (as a rule, dose-corrected exposure relative to a reference, in per cent) in series [16] came to 15%.

Take `O=C(c1ccc(F)cc1)N1CCN2C(=O)c3ccncc3C12c1ccc(Cl)cc1` (racemic): the results for the negative logarithm of the EC50 (pEC50) in [1], in series [2] and in series [3] were 6.17, 6.66 and 6.64, respectively. Moreover, the 50% cytotoxic concentration (CC50) at 120 h in series [4] is above 49 µM. In addition, the “fold change (FC)” value in [5] is listed as below 10. Besides, the results for the solubility kinetic in series [6] and in [7] were 25 µg/mL (≈ 61.3 µM) and 12.5 µg/mL (≈ 30.6 µM), respectively. In addition, the chromatographic logD in series [8] was found to be 2.8. Moreover, the fraction unbound in series [10] is 0.27. The compound also yielded a maximum concentration (Cmax) in [18] of 6.3 µM. For the same compound, the half-life in [19] and in series [22] was above 1440 min throughout. The same compound showed a bioavailability in series [20] of 28%. Further, the clearance in [21] stood at 2.7 mL/min/kg. The Vd in series [23] came out at 6 L/kg.

As for `O=C(c1ccc(F)cc1)N1CCN2C(=O)c3cc[n+]([O-])cc3C12c1ccc(Cl)cc1` (racemic), the pEC50 in series [1] was 6.04; in [2], 6.92; in series [3], 6.60. In series [4], this compound returned a 50% cytotoxic concentration (CC50) at 120 h above 47 µM. The “fold change (FC)” value in series [5] is listed as below 10. The solubility kinetic in series [6] is 50 µg/mL (≈ 118 µM); in series [7], 25 µg/mL (≈ 59 µM). Further, in series [8], the chromatographic logD was 2.3. The compound also displayed a bioavailability in series [24] of 89%. This compound returned a Cmax in [25] of 23 µM. The compound further showed a clearance in [26] of 2.4 mL/min/kg. For the same compound, the half-life in [27] is 390 min; in series [28], 336 min. Besides, in series [29], the Vd was found to be 1.3 L/kg.
